Measured values taken from ChEMBL document CHEMBL5724801, “EUbOPEN Chemogenomics Library - Multiplex” (2024).
Where “and” joins values, the source holds several entries; their conditions need not be identical. Equal values may be shown once.

Legend:
Type in all cases: toxicity, cell-based
[1] = tested on: Fibroblast; experiment: Multiplex assay against human fibroblast; settings: 10 µM, compound concentration 10 uM
Method in brief: (§1)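 Live cells were stained at seeding with Hoechst33342, BioTracker Green Microtubule Cytoskeleton Dye, MitoTracker Red and Annexin V Alexa Fluor 680. Following compound addition, they were imaged on a CQ1 microscope at 37°C and 5% CO2 and gated by CellPathfinder machine learning into Hoechst high-intensity objects or normal cells, with normal cells split into healthy, pyknosed or fragmented nuclei and pyknosed cells into mitotic or apoptotic. Tubulin, mitochondrial-mass and membrane-permeability phenotypes are per cents of healthy-nucleus cells.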

[2] = tested on: U2OS; experiment: Multiplex assay against U2OS; settings: human, 10 µM, compound concentration 10 uM; method in brief: as §1
[3] = tested on: HEK-293T; experiment: Multiplex assay against HEK293T; settings: human, 10 µM, compound concentration 10 uM; method in brief: as §1

Structure (SMILES): CCC(=O)N1CCN(c2ccc(-n3c(=O)ccc4cnc5ccc(-c6cnc7ccccc7c6)cc5c43)cc2C(F)(F)F)CC1 [TORIN1]
- Population Healthy Nuclei (%) ([1]; 12 h): 60% and 44%
- Population Membrane Permeable-Phenotype (%) ([1]; 12 h): 1%
- Population Mitochondria Different-Phenotype (%) ([1]; 12 h): 5% and 0%
- Population Mitotic Cells (%) ([1]; 12 h): 72% and 65%
- Population Normal (%) ([1]; 12 h): 94% and 90%
- Population Tubulin-Different-Phenotype (%) ([1]; 12 h): 62% and 64%
- Total Cell Count ([1]; 12 h): 155 and 131
- Population Healthy Nuclei (%) ([1]; 24 h): 57%
- Population Membrane Permeable-Phenotype (%) ([1]; 24 h): 0%
- Population Mitochondria Different-Phenotype (%) ([1]; 24 h): 10% and 5%
- Population Mitotic Cells (%) ([1]; 24 h): 66% and 56%
- Population Normal (%) ([1]; 24 h): 96% and 93%
- Population Tubulin-Different-Phenotype (%) ([1]; 24 h): 62% and 59%
- Total Cell Count ([1]; 24 h): 137 and 128
- Population Apoptotic (%) ([1]; 48 h): 80%
- Population Healthy Nuclei (%) ([1]; 48 h): 72% and 62%
- Population Membrane Permeable-Phenotype (%) ([1]; 48 h): 0% and 8%
- Population Mitotic Cells (%) ([1]; 48 h): 20% and 46%
- Population Normal (%) ([1]; 48 h): 96% and 95%
- Population Pyknosed Nuclei (%) ([1]; 48 h): 10%
- Population Tubulin-Different-Phenotype (%) ([1]; 48 h): 67% and 61%
- Total Cell Count ([1]; 48 h): 127 and 136
- Population Apoptotic (%) ([2]; 12 h): 68% and 76%
- Population Healthy Nuclei (%) ([2]; 12 h): 55% and 71%
- Population Hoechst High Intensity Objects (%) ([2]; 12 h): 1% and 3%
- Population Mitochondria Different-Phenotype (%) ([2]; 12 h): 7%
- Population Normal (%) ([2]; 12 h): 98% and 96%
- Population Tubulin-Different-Phenotype (%) ([2]; 12 h): 5% and 9%
- Total Cell Count ([2]; 12 h): 288 and 109
- Population Apoptotic (%) ([2]; 24 h): 77% and 73%
- Population Healthy Nuclei (%) ([2]; 24 h): 54% and 72%
- Population Hoechst High Intensity Objects (%) ([2]; 24 h): 1% and 2%
- Population Mitochondria Different-Phenotype (%) ([2]; 24 h): 9%
- Population Normal (%) ([2]; 24 h): 98% and 97%
- Population Tubulin-Different-Phenotype (%) ([2]; 24 h): 5% and 3%
- Total Cell Count ([2]; 24 h): 287 and 115
- Population Apoptotic (%) ([2]; 48 h): 78% and 82%
- Population Healthy Nuclei (%) ([2]; 48 h): 44%
- Population Hoechst High Intensity Objects (%) ([2]; 48 h): 7% and 2%
- Population Normal (%) ([2]; 48 h): 93% and 97%
- Population Tubulin-Different-Phenotype (%) ([2]; 48 h): 8% and 5%
- Total Cell Count ([2]; 48 h): 300 and 147
- Population Apoptotic (%) ([3]; 12 h): 71% and 51%
- Population Healthy Nuclei (%) ([3]; 12 h): 76%
- Population Hoechst High Intensity Objects (%) ([3]; 12 h): 7%
- Population Membrane Permeable-Phenotype (%) ([3]; 12 h): 0%
- Population Mitochondria Different-Phenotype (%) ([3]; 12 h): 78% and 87%
- Population Mitotic Cells (%) ([3]; 12 h): 48%
- Population Normal (%) ([3]; 12 h): 88% and 92%
- Population Tubulin-Different-Phenotype (%) ([3]; 12 h): 37%
- Total Cell Count ([3]; 12 h): 373 and 266
- Population Apoptotic (%) ([3]; 24 h): 44%
- Population Healthy Nuclei (%) ([3]; 24 h): 75%
- Population Membrane Permeable-Phenotype (%) ([3]; 24 h): 0%
- Population Mitochondria Different-Phenotype (%) ([3]; 24 h): 75% and 82%
- Population Mitotic Cells (%) ([3]; 24 h): 46% and 55%
- Population Normal (%) ([3]; 24 h): 86% and 77%
- Population Tubulin-Different-Phenotype (%) ([3]; 24 h): 43% and 33%
- Total Cell Count ([3]; 24 h): 337 and 225
- Population Apoptotic (%) ([3]; 48 h): 56% and 68%
- Population Healthy Nuclei (%) ([3]; 48 h): 70% and 56%
- Population Membrane Permeable-Phenotype (%) ([3]; 48 h): 0%
- Population Mitochondria Different-Phenotype (%) ([3]; 48 h): 77% and 80%
- Population Mitotic Cells (%) ([3]; 48 h): 43%
- Population Normal (%) ([3]; 48 h): 73% and 38%
- Population Tubulin-Different-Phenotype (%) ([3]; 48 h): 47% and 37%
- Total Cell Count ([3]; 48 h): 292 and 235
